S100A4 inh HTS: inhibitors of S100A4-myosin IIA peptide binding, primary screen, biochemical, fluorescence polarization, TAMRA-MyoIIA peptide | inhibition, % at 10.7 µM | 360,000 tested, 0.14% active;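 active = mean inhibition of at least 70% across replicates, with every replicate also reaching that level; inconclusive = mean inhibition reaches 70% but some replicates fall short; inactive = mean inhibition below 70%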
Target sequence (P26447 whole entry, looked up): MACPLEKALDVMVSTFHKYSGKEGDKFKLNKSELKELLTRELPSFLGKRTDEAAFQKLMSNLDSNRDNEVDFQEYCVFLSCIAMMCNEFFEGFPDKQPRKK
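System – human S100A4 monomer protein, biochemical binding assay · Buffer or medium – Calcium-containing HEPES buffer, pH 7.2 · Timing – 5 min between mix addition and reading · Also added – TAMRA-labelled myosin IIA heavy-chain peptide probe, 5 nM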
XiGFP reactiv: activators of inactive X chromosome reactivation, primary screen, imaging, XiGFP fibroblasts, GFP high-content imaging, set 2. AID 743238, 2013. XiGFP mouse fibroblasts, % GFP-positive cells imaging, 3 d; cells co-treated with 5-aza-dC sensitizer; scaled so ellipticine positive control = 100%. 360,000 tested, 0.055% active. activation, % at 7.58 µM;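 active = mean normalized replicate activation at least 10% and every replicate at or above 10%; inconclusive = only one of the two criteria met; inactive = mean below 10% and not all replicates reach 10%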
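Material: XiGFP fibroblasts, SV40-immortalized. Buffer or medium: DMEM plus 5-aza-dC sensitizer. Compound: single concentration per compound, delivered by pin transfer. Times: 3 days compound exposure. Controls: ellipticine 6 µM.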
E-selectin induc: E-selectin induction in HUVECs, primary screen, imaging, HUVEC, immunofluorescence imaging, single point; P16581; normalized: neutral wells 0, TNF-alpha wells 100; activation, % at 7.58 µM; 260,000 tested, 0.37% active;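 active = mean E-selectin-positive cell signal at least 10% of the positive control, reached in at least 60% of replicates, without over 20% cell loss; inconclusive = no rule given, readout overlaps actives, possibly toxicity-flagged; inactive = the rest, including those meeting only one limit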
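Read-out basis: % PE-positive cells; Test system: HUVEC primary endothelial cells; Technique: immunofluorescence imaging; Dosing: single-point compound dose.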
DENV2 CPE: inhibitors of DENV2 cytopathic effect, primary screen, cell-based, plate reader, single concentration. DENV2-infected cells, cytopathic effect rescue. CPE inhibition, % at 9.99 µM. 350,000 tested, 1.7% active. AID 651640, 2012; in the data active = CPE inhibition above about 20%, passing the limit was not always enough; inconclusive = no clear call, values can overlap the other calls; tested in BHK-21 cells
A number is an active result; - = inactive; ? = inconclusive; . = no result given; ! = not confirmed by another sample. Sampled rows, rich in hits. Any-hit rate of the full collection: about 2%.

SMILES | S100A4 inh HTS | XiGFP reactiv | E-selectin induc | DENV2 CPE
O=C(CNC(=O)N1CC(=O)Nc2ccccc21)NCc1ccc(F)cc1 | - | - | - | 113
O=C1CCCN1C(=O)COc1cc(F)ccc1[N+](=O)[O-] | - | - | - | -
Cc1ccc(S(=O)(=O)N2CCOCC2)cc1NC(=O)COC(=O)c1ccc2c(c1)OCO2 | - | - | . | -
CCOc1ccccc1CNC(=O)CCCn1ncn2c(cc3occc32)c1=O | - | - | . | -
COC(=O)C[C@@H]1CC[C@@H]2[C@@H](COc3ccc(NS(C)(=O)=O)cc3C(=O)N2C)O1 | . | - | - | -
O=C(c1nnsc1S(=O)c1ccc(Cl)cc1)N1CCOCC1 (stereo not drawn) | - | - | . | .
CC(C)CC#Cc1ccc2c(c1)O[C@H](CN(C)C(=O)Nc1ccccc1F)[C@H](C)CN([C@H](C)CO)S2(=O)=O | - | - | - | 32.3
CCC(=O)N1CC(=O)N2[C@H](CO)[C@H](c3ccc(C#CC4CCCC4)cc3)[C@H]2C1 | 136 | - | - | -
COc1ccc(S(=O)(=O)n2nc(-c3ccc(Cl)cc3)cc2N)cc1 | - | - | . | -
C[C@H]1CN([C@@H](C)CO)C(=O)Cc2cc(NS(=O)(=O)c3ccccc3)ccc2O[C@H]1CN(C)Cc1ccc(-c2ccccc2)cc1 | - | - | - | ?
Cc1cc(C)c2sc(NNC(=O)C3COc4ccccc4O3)nc2c1 (stereo not drawn) | - | - | 83 | -
Cc1ccccc1-c1ccc(C2[C@@H]3CN(C(=O)c4cnccn4)C[C@H]2N3)cc1 (stereo partly drawn) | . | - | - | 29.2!
CC(C)NC(=O)Nc1ccc2c(c1)C(=O)N([C@H](C)CO)C[C@H](C)[C@H](CN(C)C)O2 | - | - | - | -
C[C@H]1CN([C@@H](C)CO)S(=O)(=O)c2ccc(C#CC3CC3)cc2O[C@H]1CN(C)Cc1cccnc1 | - | - | - | -
Cc1ccc(CSCc2ccc(C(=O)NC3CCCC3)o2)cc1 | - | - | - | -
CN(C)C(=O)c1cccc(-c2ccc3c(c2)[C@H]2[C@H](CCN2C(=O)C2CC2)[C@@H](CO)N3)c1 | 78.3 | - | - | -
CCOC(=O)CCNC(=O)N1CCC(CCC(=O)NCc2ccc(F)cc2)CC1 | - | - | - | -
C[C@@H]1CN([C@@H](C)CO)C(=O)c2cc(C#CCC3CCCC3)cnc2O[C@H]1CN(C)S(=O)(=O)c1cccs1 | - | - | - | 37.8
CCOC(=O)Cn1cc(/C=C(/C#N)C(=O)NC(C)C)c2ccccc21 | - | - | 83 | -
C[C@@H]1CCCCO[C@H](CN(C)CC2CC2)[C@@H](C)CN([C@@H](C)CO)C(=O)c2cc(NS(=O)(=O)c3ccc(Cl)cc3)ccc2O1 | - | - | - | -
COc1ccc(F)cc1-c1cc(C(=O)NCc2cccc(C(F)(F)F)c2)[nH]n1 | - | - | - | -
COc1cccc(CNC(=O)c2cc3c(c(-c4cccc(-c5ccc(C#N)cc5)c4)n2)[C@H](CCO)N([S@@](=O)C(C)(C)C)C3)c1 | - | - | 60 | -
CC(C)CN1CCCC(N2CCN(c3cccc(Cl)c3)CC2)C1 (stereo not drawn) | - | - | . | 27
NS(=O)(=O)c1ccc(CCNC(=O)c2ccc3c(c2)OCO3)cc1 | - | - | . | -
Cc1c(Br)c([N+](=O)[O-])nn1C(C)C(=O)N1CCc2ccccc2C1 (stereo not drawn) | - | - | - | 23.6
SMILES | S100A4 inh HTS | XiGFP reactiv | E-selectin induc | DENV2 CPE
Cc1cccc(N2CCN(C(=O)c3nn(C)c4c3CS(=O)(=O)c3ccccc3-4)CC2)c1C | - | - | . | 36
COc1ccc(OC)c(/C=C/C(=O)Nc2ccc3c(c2)CCC3)c1 | - | - | . | 23
Cc1ccc(-n2cc[nH]c2=S)c(C)c1 | - | - | . | -
CCOC(=O)c1ccc(S(=O)(=O)N2CCC(N3CCCCC3)CC2)cc1 | - | - | - | 32
C[C@@H]1CN([C@H](C)CO)C(=O)c2cc(NC(=O)C3CCCCC3)ccc2O[C@@H](C)CCCCO[C@@H]1CN(C)CC1CCCCC1 | - | - | - | -
CC(C)[C@H](NC(=O)c1ccccc1)C(=O)N1CCC[C@H]1C(=O)NCCc1ccccc1Cl | - | - | - | -
O=C(Nc1ccc2c(c1)CCC2)c1ccccc1 | - | - | . | 44.9
CN1C(C(=O)NCCc2cccs2)CC2Cn3c(nc4cc(Cl)c(Cl)cc43)C21 (stereo not drawn) | - | - | - | 79.7
Cc1ccc2[nH]c(C)c(/C=C/c3cc[n+](C)cc3)c2c1 | - | 45 | - | -
O=C(NCC[C@@H]1CC[C@@H](NS(=O)(=O)c2ccc(Cl)cc2)[C@@H](CO)O1)Nc1ccc(F)cc1 | - | - | - | 33
CCOC(=O)C1(CCOc2ccccc2)CCN(Cc2cnc(C)[nH]2)CC1 | - | - | - | ?
COc1ccc2oc(=N)c(C(=O)Nc3ccc(C)cc3)cc2c1 | - | - | . | -
COc1cccc(CN(C)S(=O)(=O)c2cccs2)c1 | - | - | - | 24.8
Cc1c(Cl)cnc(NC(=O)COC(=O)Cc2coc3ccc4ccccc4c23)c1Cl | - | - | . | 86
O=C1OC(Cc2ccccc2)(c2ccccc2)c2ccccc21 (stereo not drawn) | - | - | - | -
CCCOc1ccc(C(=O)NC(=S)N2CCN(c3cc4c(cc3F)c(=O)c(C(=O)O)cn4CC)CC2)cc1 | - | - | - | 53
C[C@@H]1CN([C@H](C)CO)C(=O)Cc2cc(NC(=O)Nc3ccc(F)cc3)ccc2O[C@@H]1CN(C)S(=O)(=O)c1ccc(Cl)cc1 | - | - | 34.7 | -
O=C(C[C@H]1CC[C@H]2[C@@H](COC[C@@H](O)CN2C(=O)Nc2cc(Cl)cc(Cl)c2)O1)N1CCCCC1 | - | - | - | 30
COc1ccc(-c2cc(N)n(S(=O)(=O)c3ccc(C)cc3)n2)c(OC)c1 | - | - | - | 22
O=[N+]([O-])c1cccnc1Oc1ccc(C2SCCS2)cc1 | - | - | . | -
CC(C)NC(=O)N(C)C[C@@H]1Oc2cc(C3=CCCC3)ccc2S(=O)(=O)N([C@@H](C)CO)C[C@@H]1C | - | - | - | .
C[C@@H]1CN([C@@H](C)CO)C(=O)c2cc(NC(=O)CCCN(C)C)ccc2O[C@@H](C)CCCCO[C@@H]1CN(C)S(=O)(=O)c1ccc(F)cc1 | - | - | - | 43.5
